The source of these data is ChEMBL document CHEMBL1125212, “Dual-action cephalosporins: cephalosporin 3'-quinolone carbamates” (J Med Chem, 1991).

≈ marks a conversion by molar mass, not a printed value.

Experiment [1] concerns Escherichia coli. Nature of the experiment: The compound was evaluated for the inhibition of [14C]- Pen G binding to Escherichia coli UB1005 PBP1b 90 kDa. The format is functional. The method, boiled down:
(§1)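 Penicillin-binding protein assay using solubilized membranes from sonicated E. coli UB1005. Binding was read as inhibition of [14C]penicillin G binding to the PBPs.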

In experiment [2] the test system is Escherichia coli. Description: The compound was evaluated for the inhibition of [14C]- Pen G binding to Escherichia coli UB1005 PBP3 60 kDa. The format is functional. A digest of the protocol:
as §1

For experiment [3], the system named is Escherichia coli. Nature of the experiment: The compound was evaluated for the inhibition of [14C]- Pen G binding to Escherichia coli UB1005 PBP1a 90 kDa. The format is functional. A digest of the protocol:
as §1

Experiment [4] relates to Escherichia coli. Description: Minimum inhibitory concentration for inhibition of [14C]- Pen G binding to Escherichia coli UB1005. The format is functional. A digest of the protocol:
as §1

Experiment [5] deals with Escherichia coli. Description: The compound was evaluated for the inhibition of [14C]- Pen G binding to Escherichia coli UB1005 PBP2 66 kDa. The format is functional. The method, boiled down: as §1
The next experiment deals with Citrobacter freundii. Nature of the experiment: The compound was tested in vitro for minimum inhibitory concentration against Citrobacter Freundii BS-16. The format is functional. A digest of the protocol: (§2)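 Agar dilution on Mueller-Hinton agar using 2-fold serial dilutions, giving final 128 to 0.0156 μg/mL (extended to 0.000977 μg/mL where needed). Inoculum was overnight broth culture diluted 100-fold, about 3×10^4 CFU/spot, applied by replicator. MIC read after overnight incubation at 36 °C.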

In experiment [6] the test system is Pseudomonas aeruginosa. Description: The compound was tested in vitro for minimum inhibitory concentration against Pseudomonas aeruginosa 18S/H. The format is functional. The method, boiled down:
as §2

Another experiment deals with Proteus vulgaris. Description: The compound was tested in vitro for minimum inhibitory concentration against Proteus vulgaris 1028 BC. The format is functional. The method, boiled down: (§3)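 Proteus MICs by agar dilution on Mueller-Hinton medium containing 3% agar. Serial 2-fold dilutions gave final 128 to 0.0156 μg/mL (further to 0.000977 μg/mL). Inoculum was overnight broth diluted 100-fold, about 3×10^4 CFU/spot. Plates read after overnight incubation at 36 °C.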

For experiment [7], the system named is Escherichia coli. Description: The compound was evaluated for the inhibition of [14C]- Pen G binding to Escherichia coli UB1005 penicillin-binding protein 1a 90 kDa. A digest of the protocol:
(§4)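 Membranes from sonicated E. coli UB1005 were solubilized. Binding to penicillin-binding proteins was measured as inhibition of [14C]penicillin G binding.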

Experiment [8] deals with Staphylococcus aureus. Description: The compound was tested in vitro for minimum inhibitory concentration against Staphylococcus aureus smith. The format is functional. The method, boiled down: as §2
Experiment [9] deals with Escherichia coli. Description: Minimum inhibitory concentration required to inhibit the activity of Escherichia coli UB1005. The format is functional. The method, boiled down:
as §2

The subject of experiment [10] is Escherichia coli. Nature of the experiment: The compound was tested in vitro for minimum inhibitory concentration against Escherichia coli TEM-1. The format is functional. A digest of the protocol: as §2
Experiment [11] concerns Escherichia coli. Nature of the experiment: Inhibitory activity on replicative DNA biosynthesis in Escherichia coli H560 (permeabilised cells). The format is functional, organism-based. A digest of the protocol: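 E. coli H560 cells permeabilized with toluene. ATP-dependent incorporation of [3H]thymidine into trichloroacetic acid-insoluble material was measured. IC50 taken as the concentration giving 50% inhibition.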

The subject of experiment [12] is Pseudomonas aeruginosa. Nature of the experiment: The compound was tested in vitro for minimum inhibitory concentration against Pseudomonas aeruginosa 8780. The format is functional. A digest of the protocol: as §2
Experiment [13] has as its system Escherichia coli. Nature of the experiment: The compound was evaluated for the inhibition of [14C]- Pen G binding to Escherichia coli UB1005 penicillin-binding protein 2 66 kDa. The method, boiled down:
as §4

A further experiment has as its system Serratia marcescens. Nature of the experiment: The compound was tested in vitro for minimum inhibitory concentration against Serratia marcescens 1071. The format is functional. A digest of the protocol:
as §2

A further experiment deals with Klebsiella pneumoniae. Nature of the experiment: The compound was tested in vitro for minimum inhibitory concentration against Klebsiella pneumoniae A. The format is functional. The method, boiled down: as §2
Another experiment has as its system Enterococcus faecalis. Nature of the experiment: The compound was tested in vitro for minimum inhibitory concentration against Enterococcus faecalis ATCC 29212. The format is functional. A digest of the protocol: as §2
The test system of another experiment is Streptococcus pyogenes. Nature of the experiment: The compound was tested in vitro for minimum inhibitory concentration against Streptococcus pyogenes. The format is functional. A digest of the protocol:
(§5)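 Streptococci tested by agar dilution on brain heart infusion agar with 20 units/mL bovine liver catalase. Final drug range 128 to 0.0156 μg/mL by 2-fold steps, extended to 0.000977 μg/mL when required. Inoculum about 3×10^4 CFU/spot from overnight broth diluted 100-fold. MIC after overnight incubation at 36 °C.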

A further experiment has as its system Micrococcus luteus. Nature of the experiment: The compound was tested in vitro for minimum inhibitory concentration against Micrococcus luteus ATCC 9341. The format is functional. A digest of the protocol:
as §2

For experiment [14], the system named is Escherichia coli. Nature of the experiment: The compound was tested in vitro for minimum inhibitory concentration against Escherichia coli 257. The format is functional. The method, boiled down:
as §2

Experiment [15] has as its system Escherichia coli. Description: The compound was evaluated for the inhibition of [14C]- Pen G binding to Escherichia coli UB1005 penicillin-binding protein 1b 90 kDa. A digest of the protocol: as §4
Experiment [16] concerns Staphylococcus aureus. Nature of the experiment: The compound was tested in vitro for minimum inhibitory concentration against Staphylococcus aureus 67-0. The format is functional. The method, boiled down:
as §2

In experiment [17] the test system is Staphylococcus aureus. Description: The compound was tested in vitro for minimum inhibitory concentration against Staphylococcus aureus 753. The format is functional. The method, boiled down:
as §2

Experiment [18] deals with Escherichia coli. Nature of the experiment: Minimum inhibitory concentration required to inhibit the activity of Escherichia coli ATCC 25922. The format is functional. The method, boiled down: as §2
The subject of another experiment is Enterobacter cloacae. Nature of the experiment: The compound was tested in vitro for minimum inhibitory concentration against Enterobacter cloacae P99. The format is functional.
Another experiment concerns Proteus mirabilis. Description: The compound was tested in vitro for minimum inhibitory concentration against Proteus mirabilis 90. The format is functional. A digest of the protocol:
as §3

Experiment [19] deals with Escherichia coli. Description: The compound was tested in vitro for minimum inhibitory concentration against Escherichia coli ATCC 25922. The format is functional. The method, boiled down:
as §2

Experiment [20] has as its system Escherichia coli. Description: The compound was evaluated for the inhibition of [14C]- Pen G binding to Escherichia coli UB1005 penicillin-binding protein 3 60 kDa. The method, boiled down: as §4
In another experiment the test system is Streptococcus pneumoniae. Nature of the experiment: The compound was tested in vitro for minimum inhibitory concentration against Streptococcus pneumoniae 6301. The format is functional. The method, boiled down: as §5
Experiment [21] has as its system Escherichia coli. Description: Minimum inhibitory concentration for inhibition of [14C]- Pen G binding to Escherichia coli UB1005. The format is functional. A digest of the protocol: as §4

The MIC is the lowest concentration found to suppress growth. Low values mean inhibition by little substance, high ones a need for much substance. For `CC(C)(O/N=C(\C(=O)N[C@@H]1C(=O)N2C(C(=O)[O-])=C(C[n+]3ccccc3)CS[C@H]12)c1csc(N)n1)C(=O)O` [CEFTAZIDIME], the Inhibitory concentration is 10 µg/mL with Escherichia coli [1], 0.5 µg/mL in the experiment on Escherichia coli [2], 10 µg/mL with Escherichia coli [3] and above 100 µg/mL with Escherichia coli [5]. The molecule further showed a minimal inhibitory concentration (MIC) with Escherichia coli [4] of 0.1 µg/mL (≈ 0.183 µM).

As usually defined, the IC50 is the midpoint of a concentration-inhibition curve. High values mean lower potency, low ones higher potency. With `CCN1CCN(C(=O)NC(C(=O)N[C@@H]2C(=O)N3C(C(=O)O)=C(COC(=O)N4CCN(c5cc6c(cc5F)c(=O)c(C(=O)O)cn6C5CC5)CC4)CS[C@H]23)c2ccccc2)C(=O)C1=O` (some centres not stated), the MIC with Citrobacter freundii worked out at 0.063 µg/mL (≈ 0.0709 µM); against Pseudomonas aeruginosa [6] it was 1 µg/mL (≈ 1.13 µM); in the experiment on Proteus vulgaris it was 0.063 µg/mL (≈ 0.0709 µM); with Staphylococcus aureus [8], 0.5 µg/mL (≈ 0.563 µM); in the experiment with Escherichia coli [9], 1 µg/mL (≈ 1.13 µM); against Escherichia coli [10] it was 0.063 µg/mL (≈ 0.0709 µM). In addition, the MIC in the experiment with Pseudomonas aeruginosa [12] came out at 2 µg/mL (≈ 2.25 µM); with Serratia marcescens, 0.125 µg/mL (≈ 0.141 µM); against Klebsiella pneumoniae, 0.125 µg/mL (≈ 0.141 µM); with Enterococcus faecalis, 4 µg/mL (≈ 4.5 µM); against Streptococcus pyogenes, 0.063 µg/mL (≈ 0.0709 µM); against Micrococcus luteus it was 0.125 µg/mL (≈ 0.141 µM). For the same molecule, the MIC against Escherichia coli [14] was determined as 0.063 µg/mL (≈ 0.0709 µM); in the experiment on Staphylococcus aureus [16], 4 µg/mL (≈ 4.5 µM); against Staphylococcus aureus [17], 1 µg/mL (≈ 1.13 µM); against Escherichia coli [18] it was 0.06 µg/mL (≈ 0.0675 µM); against Enterobacter cloacae, 0.031 µg/mL (≈ 0.0349 µM); against Proteus mirabilis, 1 µg/mL (≈ 1.13 µM). The results for the MIC against Escherichia coli [19], with Streptococcus pneumoniae and in the experiment on Escherichia coli [21] were 0.063 µg/mL (≈ 0.0709 µM), 0.031 µg/mL (≈ 0.0349 µM) and 1 µg/mL (≈ 1.13 µM), respectively. The Inhibitory concentration in the experiment with Escherichia coli [7] was 10 µg/mL; with Escherichia coli [13], above 100 µg/mL; with Escherichia coli [15], 10 µg/mL; with Escherichia coli [20], 0.5 µg/mL. Also, the IC50 in the experiment on Escherichia coli [11] was 9 µg/mL (≈ 10.1 µM).

Regarding `N#CCC(=O)N[C@@H]1C(=O)N2C(C(=O)O)=C(COC(=O)N3CCN(c4cc5c(cc4F)c(=O)c(C(=O)O)cn5C4CC4)CC3)CS[C@H]12`, the MIC came out at 0.063 µg/mL (≈ 0.0962 µM) with Citrobacter freundii; 0.5 µg/mL (≈ 0.764 µM) against Pseudomonas aeruginosa [6]; 0.031 µg/mL (≈ 0.0474 µM) in the experiment with Proteus vulgaris; 0.25 µg/mL (≈ 0.382 µM) with Staphylococcus aureus [8]; 1 µg/mL (≈ 1.53 µM) in the experiment on Escherichia coli [9]; 0.063 µg/mL (≈ 0.0962 µM) against Escherichia coli [10]. Besides, the MIC against Pseudomonas aeruginosa [12] came to 1 µg/mL (≈ 1.53 µM); with Serratia marcescens, 0.125 µg/mL (≈ 0.191 µM); against Klebsiella pneumoniae it was 0.125 µg/mL (≈ 0.191 µM); with Enterococcus faecalis, 4 µg/mL (≈ 6.11 µM); in the experiment on Streptococcus pyogenes, 0.031 µg/mL (≈ 0.0474 µM); in the experiment with Micrococcus luteus, 0.125 µg/mL (≈ 0.191 µM). In addition, the minimal inhibitory concentration (MIC) with Escherichia coli [14] was 0.063 µg/mL (≈ 0.0962 µM); against Staphylococcus aureus [16], 2 µg/mL (≈ 3.06 µM); against Staphylococcus aureus [17] it was 1 µg/mL (≈ 1.53 µM); against Escherichia coli [18], 0.06 µg/mL (≈ 0.0917 µM); with Enterobacter cloacae, below 0.016 µg/mL; in the experiment with Proteus mirabilis it was 0.5 µg/mL (≈ 0.764 µM). Also, the minimum inhibitory concentration (MIC) amounted to 0.063 µg/mL (≈ 0.0962 µM) with Escherichia coli [19], 0.031 µg/mL (≈ 0.0474 µM) against Streptococcus pneumoniae and 1 µg/mL (≈ 1.53 µM) against Escherichia coli [21]. Further, the Inhibitory concentration in the experiment with Escherichia coli [7] is above 100 µg/mL; in the experiment with Escherichia coli [13] it was above 100 µg/mL; in the experiment with Escherichia coli [15] it was above 100 µg/mL; with Escherichia coli [20] it was 100 µg/mL. The molecule further registered a concentration for half-maximal inhibition (IC50) with Escherichia coli [11] of 1 µg/mL (≈ 1.53 µM).
